{"source": "paper PMC4245161", "about": "(ACS Chemical Biology, 2014)", "key": {"[1]": {"tested_on": "GFP transcript in LDR cells", "format": "cell-based, mouse", "conditions": "200 nM, 24 h, relative to DMSO-treated cells"}, "[2]": {"tested_on": "acetylated H3 at the CMV promoter in LDR cells", "test": "Chromatin immunoprecipitation of acetylated H3 at the CMV promoter", "format": "cell-based, mouse", "conditions": "250 ng/mL, 24 h", "summary_of_the_method": "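LDR cells (C127 mouse mammary line carrying a silenced CMV-GFP reporter; DMEM, 10% heat-inactivated FBS) treated with test compound at 250 ng/mL or DMSO vehicle (24 h per legend; overnight per methods). Formaldehyde cross-linking, then ChIP by standard protocol with anti-acetylated H3 antibody. After cross-link reversal, PCR with CMV-promoter primers run on a gel. Controls were a no-antibody background and 10% input.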"}}}
{"smiles": "CC(/C=C/C(=O)NO)=C\\[C@@H](C)C(=O)c1ccc(N(C)C)cc1", "note": "[Trichostatin A]", "values": [{"measurement": "induction of GFP transcripts", "setting": "[1]", "value": "at least 5 fold"}, {"measurement": "histone acetylation at the CMV promoter (ChIP)", "setting": "[2]", "value": "markedly increases"}]}
